A short description of assay [1]: inhibitors of TNFa-induced NFkB p65 translocation, primary screen, imaging, HUVEC, MLSMR starter and 10KST1 sets (AID 438;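 active = inhibition above 20% together with a positive visual image hit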;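 also: compound added about 3h40 before a 20 min TNFalpha stimulation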;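 as to inhibition: signal is the nuclear over cytoplasmic p65 intensity ratio per well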). The conditions noted are these: HUVEC TNFa-induced p65 nuclear translocation; cell count: measured here: nuclei count (cytotoxicity indicator), at 2.08 µM; inhibition: at 2 µM, stronger effect = higher value, 0% TNFa-plus-vehicle, 100% no-TNFa wells.
Assay [2] in a line: endothelial E-selectin expression blockers – imaging, HUVEC, immunofluorescence, MLSMR starter and 10KST1 sets, primary screen (AID 487;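 active = visually confirmed hit in the image check and inhibition above 20%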;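 as to inhibition: signal is fraction of cell area covered by stained E-selectin grains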;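 as to nuclei count: 100% = median nuclei count of all wells on the same plate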). The conditions noted are these: HUVEC TNFalpha-induced E-selectin immunofluorescence imaging, at 2 µM; inhibition: stronger effect = higher value; nuclei count: measured here: cell number, toxicity.
The nature of assay [3]: Primary imaging screen for DUSP6 inhibitors that restore phospho-Erk in transfected HeLa cells, chemical complementation (AID 609;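 active = compounds giving at least 50% inhibition in the cell-based MKP-3 phosphatase rescue imaging test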;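 as to inhibition: phospho-Erk level distribution per well compared with pooled transfected vehicle control wells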). To be noted: HeLa MKP-3 transfected, phospho-Erk imaging KS statistic, at 10 µM, cells stimulated with TPA for 15 min.
In assay [4] the target is Dual specificity protein phosphatase 6 (Homo sapiens) (UniProt Q16828). The assay is described as above. The conditions noted are these: HeLa MKP-3 transfected, phospho-Erk imaging KS statistic; at 10 µM; stronger effect = higher value; cells stimulated with TPA for 15 min.
In assay [5] the target is Voltage-gated potassium channel subunit beta-2 (Rattus norvegicus) (UniProt P62483). As to the kind of experiment: inhibitors of rat Kvbeta2 reductase activity – biochemical, NADPH fluorescence, primary screen (AID 622;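 active = fluorescence slope higher than the sample average by over 3 SD, cut at about -0.22 in these data, passing the limit was not always enough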;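 also: slope of raw intensity against log time taken from 70 to 1610 s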). To be noted: recombinant KvBeta, 4-cyanobenzaldehyde reduction, at 10 µM, stronger effect = higher value.
Assay [6] has the same target. As to the kind of experiment: enhancers of rat Kvbeta2 NADPH turnover – biochemical, NADPH fluorescence, primary screen (AID 623;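 active = NADPH fluorescence slope more negative than the mean of all samples by about 3 SD, 99.7% confidence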;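 also: fluorescence intensity change per second fitted from 20 to 320 s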). To be noted: Recombinant KvBeta, NADPH fluorescence decrease slope, 10 min; at 10 µM; stronger effect = lower value.
For assay [7], the target named is Alpha-2C adrenergic receptor (Homo sapiens) (UniProt P18825). As to the kind of experiment: compounds altering alpha2C-coupled GIRK flux – cell-based, HEK293 alpha2C/GIRK1/2, thallium flux, primary screen (AID 624;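 active = fluorescence slope after compound addition differing from the mean of all screened samples at 99.7% confidence, in either direction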;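 also: slope of fluorescence ratio to pre-addition baseline per second over 15 to 24 s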). The conditions noted are these: thallium flux BTC fluorescence, at 10 µM, actives lie on both sides.
A short description of assay [8]: inhibitors of larval lipid processing in zebrafish, primary screen, whole organism, PED6 fluorescence, gall bladder and intestine (AID 686;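 active = a full or partial loss of lipid-probe fluorescence in the fish gall bladder, intestine or both, judged by eye; inactive = no fluorescence loss, or compound toxic to the fish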;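 also: larvae 5 to 7 days old with five fish per well; signal comes from phospholipase A2 cleavage of quenched PED6 carried via bile; overnight exposure to compound and PED6 before scoring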). To be noted: Zebrafish larvae PED6 lipid processing, fluorescence scoring; screened at 20 µM (by protocol). The gist of the method:
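Test system – live zebrafish larvae aged 5-7 days, whole organism · Buffer or medium – E3 fish medium · Reagent – quenched phospholipase substrate PED6, 100 nM final, ingested by larvae · Doses – 20 µM single dose · Incubation – overnight compound and PED6 incubation · Technique – visual fluorescence microscopy scoring of gall bladder, gut · Read-out basis – visual per-well fluorescence inhibition score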

Assay [9] is described as follows: loss of swimming-algae plug formation – whole organism, Chlamydomonas reinhardtii, WT vs cilia-less mutant, absorbance, 96-well, primary screen (AID 463189).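 Also: 0% = wild type cc124 cells in DMSO and 100% = ciliumless bld1 mutant cells.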 To be noted: Chlamydomonas reinhardtii gravitaxis, OD600 absorbance, 2 days; at 10 µM; stronger effect = higher value.
Setting [10] is: measured here: cell density z-score.
Setting [11] is: measured here: nuclear c-Myc green intensity z-score.
Where [12] appears, read: measured here: nuclear pErk red intensity z-score, stronger effect = higher value.

This is an account of results in PubChem BioAssay.

Molecules are shown by their SMILES. Activity calls are given as the source filed them.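 The calls were made as follows, unless noted: active = inhibition at or above 50% relative to wild type and mutant plate controls; inactive = inhibition below 50%.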

Sequence of Voltage-gated potassium channel subunit beta-2 (Rattus norvegicus) (P62483 whole entry, looked up): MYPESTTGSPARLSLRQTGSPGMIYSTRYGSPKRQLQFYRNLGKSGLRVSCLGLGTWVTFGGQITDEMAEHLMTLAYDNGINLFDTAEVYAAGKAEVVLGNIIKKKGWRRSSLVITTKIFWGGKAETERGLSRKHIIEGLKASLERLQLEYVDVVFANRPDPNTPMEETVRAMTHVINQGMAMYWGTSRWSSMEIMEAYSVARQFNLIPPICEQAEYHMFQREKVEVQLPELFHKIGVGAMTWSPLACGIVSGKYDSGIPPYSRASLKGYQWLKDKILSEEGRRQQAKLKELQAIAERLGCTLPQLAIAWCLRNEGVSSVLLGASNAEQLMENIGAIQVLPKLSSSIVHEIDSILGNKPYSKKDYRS
Sequence of Alpha-2C adrenergic receptor (Homo sapiens) (P18825 whole entry, looked up): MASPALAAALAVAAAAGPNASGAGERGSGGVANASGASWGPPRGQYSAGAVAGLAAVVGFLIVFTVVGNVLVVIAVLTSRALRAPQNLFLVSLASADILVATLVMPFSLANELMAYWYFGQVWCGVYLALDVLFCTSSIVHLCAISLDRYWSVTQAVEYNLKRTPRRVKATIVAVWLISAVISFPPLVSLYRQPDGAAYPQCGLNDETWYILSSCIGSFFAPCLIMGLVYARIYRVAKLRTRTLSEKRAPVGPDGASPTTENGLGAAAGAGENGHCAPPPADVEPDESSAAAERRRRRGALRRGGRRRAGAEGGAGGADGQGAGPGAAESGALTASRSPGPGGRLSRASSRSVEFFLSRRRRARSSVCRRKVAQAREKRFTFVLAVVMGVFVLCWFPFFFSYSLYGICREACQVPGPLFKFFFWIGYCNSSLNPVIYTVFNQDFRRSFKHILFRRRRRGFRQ
Sequence of Dual specificity protein phosphatase 6 (Homo sapiens) (Q16828 whole entry, looked up): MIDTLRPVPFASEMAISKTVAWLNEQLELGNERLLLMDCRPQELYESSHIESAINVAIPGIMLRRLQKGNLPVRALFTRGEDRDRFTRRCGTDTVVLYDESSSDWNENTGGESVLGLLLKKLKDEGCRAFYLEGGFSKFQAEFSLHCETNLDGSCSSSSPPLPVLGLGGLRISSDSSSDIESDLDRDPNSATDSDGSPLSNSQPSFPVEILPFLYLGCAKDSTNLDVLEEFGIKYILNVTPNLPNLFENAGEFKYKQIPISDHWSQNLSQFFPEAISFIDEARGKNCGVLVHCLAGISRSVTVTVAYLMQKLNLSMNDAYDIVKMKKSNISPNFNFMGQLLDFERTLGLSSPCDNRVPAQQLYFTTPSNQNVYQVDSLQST

As to `C=CCOC(=O)C(C#N)c1nc2ccccc2nc1N1CCC(C(=O)OCC)CC1` (stereo unspecified), in assay [1], the cell count stood at 486. Further, the inhibition was -17.7% (inactive) in assay [1], -58.1% (inactive) in assay [2], -6.06% (inactive) in [4] and 13.6% (inactive) in assay [9]. Also, the nuclei count in assay [2] is 138%. The z-score is 0.17 in assay [3] (setting [10]), 0.218 in assay [3] (setting [11]) and -0.151 in assay [3] (setting [12]). Moreover, the fluorescence slope in assay [5] is -0.471 (inactive). For the same compound, the NADPH fluorescence slope in [6] is -6.3e-05 (inactive). Besides, in assay [7], the slope was 0.00188 (inactive). In assay [8], the compound was classed as inactive.

For the compound `Cc1nc(SCC(N)=O)[nH]c(=O)c1Cc1ccc(OC(C)C)cc1`, the cell count in [1] is 585. In addition, the inhibition in assay [1] was 5.2% (inactive); in [2] it was 22.1% (inactive); in [4] it was 3.5% (inactive); in [9] it was -1.58% (inactive). Further, the nuclei count in [2] is 150%. Besides, the z-score is -0.515 in assay [3] (setting [10]), 0.503 in assay [3] (setting [11]) and 0.0528 in assay [3] (setting [12]). In [5], the fluorescence slope is -0.331 (inactive). In addition, in assay [6], the NADPH fluorescence slope was 2.9e-05 (inactive). Further, the slope in [7] was 0.00497 (inactive). The compound was classed as inactive in assay [8].

Regarding `CCOC(=O)COn1c(=O)c(-c2ccco2)[n+]([O-])c2ccccc21`, in assay [1], the cell count came to 534. The inhibition in assay [1] is 1.6% (inactive); in assay [2], 3.6% (inactive); in [4] it was 8.76% (inactive); in assay [9], 34.2% (inactive). Moreover, the nuclei count in assay [2] was determined as 130%. Besides, the z-score in [3] (setting [10]) was 2.03; in assay [3] (setting [11]) it was 1.19; in [3] (setting [12]), -0.23. Besides, the fluorescence slope in [5] is -0.283 (inactive). For the same compound, the NADPH fluorescence slope in [6] is -1.2e-05 (inactive). In addition, the slope in assay [7] is 0.00422 (inactive). The outcome in assay [8] was inactive.

Turning to `O=c1[nH]c(CN2CCCCC2)nc2c1C1(CCCC1)Cc1ccccc1-2`, in assay [1], the cell count came to 414. In addition, the inhibition was -0.5% (inactive) in assay [1], -29.1% (inactive) in assay [2], -1.12% (inactive) in assay [4] and -2.89% (inactive) in assay [9]. In [2], this compound yielded a nuclei count of 101%. Besides, the results for the z-score in assay [3] (setting [10]), in assay [3] (setting [11]) and in assay [3] (setting [12]) were 0.73, -0.701 and -0.0539, respectively. The fluorescence slope in assay [5] was -0.233 (inactive). Also, in [6], the NADPH fluorescence slope was -8.8e-06 (inactive). In addition, the slope in [7] was 0.00603 (inactive). Moreover, in assay [8], the compound was called inactive.

For the compound `COc1cccc(-c2nn3c(-c4ccco4)nnc3s2)c1`, the cell count in assay [1] stood at 611. Further, the inhibition in assay [1] is -8.6% (inactive); in assay [2], 16.8% (inactive); in assay [4], 2.92% (inactive); in assay [9] it was -2.32% (inactive). The compound further had a nuclei count in assay [2] of 155%. Also, the z-score was 0.808 in assay [3] (setting [10]), -0.226 in assay [3] (setting [11]) and -0.00224 in [3] (setting [12]). The fluorescence slope in [5] is -0.406 (inactive). Besides, in [6], the NADPH fluorescence slope was -0.000142 (inactive). For the same compound, in assay [7], the slope is 0.00559 (inactive). Besides, the result in [8] was inactive.

For `Cc1ccc(C2/C(=C(/O)c3ccc(OC(C)C)cc3)C(=O)C(=O)N2CCN2CCOCC2)cc1` (stereo unspecified), the cell count in assay [1] stood at 526. Also, the inhibition is -2% (inactive) in [1], 7.7% (inactive) in assay [2], -2.91% (inactive) in assay [4] and 2.83% (inactive) in [9]. The compound also registered a nuclei count in assay [2] of 166%. Moreover, the z-score in assay [3] (setting [10]) came to 0.417; in assay [3] (setting [11]), 1.31; in assay [3] (setting [12]), 0.598. The fluorescence slope in assay [5] was -0.295 (inactive). Besides, in assay [6], the NADPH fluorescence slope is 1.7e-05 (inactive). Further, the slope in assay [7] was 0.00456 (inactive). Also, in [8], the call was inactive.

`Cc1ccc2c(c1)[C@@H]1CN(C)CC[C@@H]1N2S(=O)(=O)c1ccc(F)cc1`: the cell count in assay [1] is 507. Moreover, the inhibition is -8.3% (inactive) in [1], -69% (inactive) in [2], -8.27% (inactive) in [4] and 10.5% (inactive) in [9]. In addition, the nuclei count in assay [2] is 199%. In addition, the z-score in assay [3] (setting [10]) is -0.629; in assay [3] (setting [11]), -0.478; in assay [3] (setting [12]) it was -0.18. Further, in assay [5], the fluorescence slope is -0.324 (inactive). Also, in assay [6], the NADPH fluorescence slope is -2.1e-06 (inactive). In addition, the slope in assay [7] is 0.00411 (inactive). In addition, the compound was classed as inactive in assay [8].
